What was measured:
Type in all cases: functional
COLO 205 = test: Growth inhibition of human COLO205 cells at 10 uM after 48 hrs by coulter counter method; conditions: COLO 205, 48 h, read-out: GI
Method in brief: (§1)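 Single high-dose NCI 60-cell-line panel screen across nine tumor subpanels. Test solutions (0.2 mL) were added in duplicate to wells holding 1.8 mL of culture at 6 × 10⁴ cells/mL. Controls got PBS and DMSO at identical dilutions. Incubation was 48 h at 37 °C in humidified 5% CO₂. Cells were diluted 10-fold in saline, Coulter-counted and dilution-corrected. Results were expressed as percent growth inhibition versus control.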

SR = test: Growth inhibition of human SR cells at 10 uM after 48 hrs by coulter counter method; conditions: read-out: GI; method in brief: as §1
MDA-MB-468 = test: Growth inhibition of human MDA-MB-468 cells at 10 uM after 48 hrs by coulter counter method; conditions: MDA-MB-468, 48 h, read-out: GI; method in brief: as §1
HOP-92 = test: Growth inhibition of human HOP92 cells at 10 uM after 48 hrs by coulter counter method; conditions: HOP-92, 48 h, read-out: GI; method in brief: as §1
NCI-H522 = test: Growth inhibition of human NCI-H522 cells at 10 uM after 48 hrs by coulter counter method; conditions: NCI-H522, 48 h, read-out: GI; method in brief: as §1
786-0 = test: Growth inhibition of human 786-0 cells at 10 uM after 48 hrs by coulter counter method; conditions: 786-0, 48 h, read-out: GI; method in brief: as §1
MOLT-4 = test: Growth inhibition of human MOLT4 cells at 10 uM after 48 hrs by coulter counter method; conditions: MOLT-4, 48 h, read-out: GI; method in brief: as §1
SNB-75 = test: Growth inhibition of human SNB75 cells at 10 uM after 48 hrs by coulter counter method; conditions: SNB-75, 48 h, read-out: GI; method in brief: as §1
OVCAR-4 = test: Growth inhibition of human OVCAR4 cells at 10 uM after 48 hrs by coulter counter method; conditions: OVCAR-4, 48 h, read-out: GI; method in brief: as §1
SF-268 = test: Growth inhibition of human SF268 cells at 10 uM after 48 hrs by coulter counter method; conditions: SF-268, 48 h, read-out: GI; method in brief: as §1
HL-60(TB) = test: Growth inhibition of human HL-60(TB) cells at 10 uM after 48 hrs by coulter counter method; conditions: HL-60, 48 h, read-out: GI
Method in brief: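 Part of the NCI 60-cell-line single-high-dose panel. Cells were seeded at 6 × 10⁴ cells/mL with test solution in duplicate wells, alongside PBS/DMSO controls at identical dilutions. Plates were held 48 h at 37 °C in a humidified 5% CO₂ incubator. Cells were then diluted 10-fold in saline and counted by Coulter counter, with counts corrected for dilution. Results are percent growth of treated cells, reported as GI %.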

SN12C = test: Growth inhibition of human SN12C cells at 10 uM after 48 hrs by coulter counter method; conditions: read-out: GI; method in brief: as §1
IGROV-1 = test: Growth inhibition of human IGROV1 cells at 10 uM after 48 hrs by coulter counter method; conditions: IGROV-1, 48 h, read-out: GI; method in brief: as §1
SK-MEL-2 = test: Growth inhibition of human SK-MEL-2 cells at 10 uM after 48 hrs by coulter counter method; conditions: SK-MEL-2, 48 h, read-out: GI; method in brief: as §1
K562 = test: Growth inhibition of human K562 cells at 10 uM after 48 hrs by coulter counter method; conditions: K562, 48 h, read-out: GI; method in brief: as §1
NCI-H226 = test: Growth inhibition of human NCI-H226 cells at 10 uM after 48 hrs by coulter counter method; conditions: NCI-H226, 48 h, read-out: GI; method in brief: as §1
M14 = test: Growth inhibition of human M14 cells at 10 uM after 48 hrs by coulter counter method; conditions: M14, 48 h, read-out: GI; method in brief: as §1
MDA-MB-231 = test: Growth inhibition of human MDA-MB-231 cells at 10 uM after 48 hrs by coulter counter method; conditions: MDA-MB-231, 48 h, read-out: GI; method in brief: as §1
[1] = Growth inhibition of human Hs 578T cells at 10 uM after 48 hrs by coulter counter method; conditions: read-out: GI; method in brief: as §1
MCF7 = test: Growth inhibition of human MCF7 cells at 10 uM after 48 hrs by coulter counter method; conditions: MCF7, 48 h, read-out: GI; method in brief: as §1
CAKI-1 = test: Growth inhibition of human Caki1 cells at 10 uM after 48 hrs by coulter counter method; conditions: CAKI-1, 48 h, read-out: GI; method in brief: as §1
UO-31 = test: Growth inhibition of human UO31 cells at 10 uM after 48 hrs by coulter counter method; conditions: UO-31, 48 h, read-out: GI; method in brief: as §1
A549 = test: Growth inhibition of human A549 cells at 10 uM after 48 hrs by coulter counter method; conditions: A549, 48 h, read-out: GI; method in brief: as §1
KM12 = test: Growth inhibition of human KM12 cells at 10 uM after 48 hrs by coulter counter method; conditions: KM12, 48 h, read-out: GI; method in brief: as §1
OVCAR-8 = test: Growth inhibition of human OVCAR8 cells at 10 uM after 48 hrs by coulter counter method; conditions: OVCAR-8, 48 h, read-out: GI; method in brief: as §1
BT-549 = test: Growth inhibition of human BT549 cells at 10 uM after 48 hrs by coulter counter method; conditions: BT-549, 48 h, read-out: GI; method in brief: as §1
HT-29 = test: Growth inhibition of human HT-29 cells at 10 uM after 48 hrs by coulter counter method; conditions: HT-29, 48 h, read-out: GI; method in brief: as §1
SF-539 = test: Growth inhibition of human SF539 cells at 10 uM after 48 hrs by coulter counter method; conditions: SF-539, 48 h, read-out: GI; method in brief: as §1
HCT-116 = test: Growth inhibition of human HCT116 cells at 10 uM after 48 hrs by coulter counter method; conditions: HCT-116, 48 h, read-out: GI; method in brief: as §1
NCI-H23 = test: Growth inhibition of human NCI-H23 cells at 10 uM after 48 hrs by coulter counter method; conditions: NCI-H23, 48 h, read-out: GI; method in brief: as §1
UACC-62 = test: Growth inhibition of human UACC62 cells at 10 uM after 48 hrs by coulter counter method; conditions: UACC-62, 48 h, read-out: GI; method in brief: as §1
U-251 = test: Growth inhibition of human U251 cells at 10 uM after 48 hrs by coulter counter method; conditions: U-251, 48 h, read-out: GI; method in brief: as §1
PC-3 = test: Growth inhibition of human PC3 cells at 10 uM after 48 hrs by coulter counter method; conditions: PC-3, 48 h, read-out: GI; method in brief: as §1
SK-MEL-28 = test: Growth inhibition of human SK-MEL-28 cells at 10 uM after 48 hrs by coulter counter method; conditions: SK-MEL-28, 48 h, read-out: GI; method in brief: as §1
SK-OV-3 = test: Growth inhibition of human SKOV3 cells at 10 uM after 48 hrs by coulter counter method; conditions: SK-OV-3, 48 h, read-out: GI; method in brief: as §1
T47D = test: Growth inhibition of human T47D cells at 10 uM after 48 hrs by coulter counter method; conditions: read-out: GI; method in brief: as §1
CCRF-CEM = test: Growth inhibition of human CCRF-CEM cells at 10 uM after 48 hrs by coulter counter method; conditions: read-out: GI; method in brief: as §1

Measured: inhibition of growth at 10 µM

NS(=O)(=O)c1ccc(Nc2nc3ccccc3c(=O)n2-c2ccc(Cl)cc2)cc1
33.6%: HCT-116
30.2%: SR
38.1%: MOLT-4
34.3%: K562
30%: all other assays above

COc1ccc(-n2c(Nc3ccc(S(N)(=O)=O)cc3)nc3ccccc3c2=O)cc1
36.7%: HCT-116
47.1%: K562
37.5%: MDA-MB-468
30%: all other assays above

O=c1c2ccccc2nc(Nc2cc(O)nc(S)n2)n1-c1ccc(Cl)cc1
36.4%: SR
36.5%: K562
30.8%: MOLT-4
30%: all other assays above

O=C1Nc2ccc(C(=O)Nc3ccccn3)cc2C(c2ccc(Cl)cc2)N1 (stereo not drawn)
32.9%: PC-3
39.8%: HCT-116
44.9%: T47D
30.4%: NCI-H23
41.8%: UO-31
33.9%: MOLT-4
39.2%: MCF7
37.4%: HT-29
31.8%: BT-549
30%: all other assays above

From ChEMBL document CHEMBL1629431, “Synthesis and antitumor activity of some 2, 3-disubstituted quinazolin-4(3H)-ones and 4, 6- disubstituted- 1, 2, 3, 4-tetrahydroquinazolin-2H-ones” (2010)
